Columns and labels:
[1] = NO absorption by ILs, gravimetric method; format: physicochemical; settings: 30°C until full absorption
Outline: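 The system was purged with N2 (60 ml/min, 30 min). NO at atmospheric pressure was then bubbled at about 20 ml/min through about 1 g of test compound held in a metal block at 30°C. Uptake was weighed at regular intervals on a balance (±0.0001 g) until absorption was complete, and expressed as mol NO per mol compound.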

[2] = HNO release half-life of IL-NONOates in PBS, UV absorbance decay at 330 nm; format: physicochemical; settings: IL-NONOate formed from the IL; 37°C, pH 7.4, 0.01 M phosphate buffer (PBS)
[3] = test system: CT-26 cells and MCF-7 cells; assay: Cellular RNS detection, red fluorescent dye, microscopy and flow cytometry; format: cell-based; settings: after 4 hours of treatment, CT-26 and MCF-7 cells
Outline: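 CT-26 and MCF-7 cells (RPMI 1640, 10% FBS, 37°C, 5% CO2) grown in 24-well plates were preloaded with NO detection reagent for 2 h under normal culture conditions. The reagent was removed, and cells were exposed to test compound for 1, 2 or 4 h, with a commercial HNO donor as positive control. Cells were washed once, and red fluorescence was imaged by inverted fluorescence microscopy.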

[4] = test system: CT-26 cells; assay: Cellular GSH quantitative analysis; format: cell-based; settings: 1.0 mM, 0.5 and 2 hours
Outline: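 CT-26 cells (RPMI 1640, 10% FBS, 37°C, 5% CO2) seeded in 24-well plates at 40,000 cells/well for 18 h. Medium replaced with serum-free medium containing test compound at various concentrations. After 0.5 or 2 h the cells were lysed and intracellular GSH was measured with a GSH/GSSG assay kit.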

[5] = ITC binding of ILs to cardiolipin; settings: compared with [Ch][Tau] or [EMIm][APA]
Outline: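 Isothermal titration calorimetry at 25°C. An aqueous solution of test compound in the syringe was titrated into aqueous 18:1 cardiolipin in the sample cell. One small injection was followed by 28 larger injections, each lasting 10 s, with 120 s between injections and stirring at 1001 rpm. The binding constant was obtained from analysis of the calorimetric data.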

t1/2 (HNO release half-life) [2] [h]	Structure (SMILES)	Absorption capacity [1]	other results
16.6	CCn1cc[n+](C)c1.NCCC(=O)[O-] [[EMIm][APA]]	2.11 mol NO per mol of IL	
	C1CCC2=NCCCN2CC1.NCCS(=O)(=O)O [[DBU][Tau]]	2.79 mol NO per mol of IL	
	CCn1cc[n+](C)c1.NCCS(=O)(=O)[O-] [[EMIm][Tau]]	2.28 mol NO per mol of IL	
	[Na+].[Na+].[O-][N+]([O-])=NO [AS, Na2N2O3]		intracellular RNS level [3]: failed to achieve this goal; intracellular GSH levels [4]: restoration of GSH
	C[N+](C)(C)CCO.NCCS(=O)(=O)[O-] [[Ch][Tau]]	1.67 mol NO per mol of IL	
17.68	C[N+](C)(C)CCO.NCCC(=O)[O-] [[Ch][APA]]	1.70 mol NO per mol of IL	binding constant with CL, comparison [5]: significantly higher
5.4	CCn1cc[n+](C)c1.NCS(=O)(=O)[O-] [[EMIm][AMS]]	1.38 mol NO per mol of IL	
16	CCn1cc[n+](C)c1.NCCCS(=O)(=O)[O-] [[EMIm][APS]]	2.79 mol NO per mol of IL	
	C[N+](C)(CCO)CCO.NCCS(=O)(=O)[O-] [[HEMN][Tau]]	2.51 mol NO per mol of IL	

Structure (SMILES)	t1/2 (HNO release half-life) [2] [h]	Absorption capacity [1]	other results
CCCCCCCCCCCCCC[P+](CCCCCC)(CCCCCC)CCCCCC.NCCS(=O)(=O)[O-] [[P66614][Tau]]	5.42	3.33 mol NO per mol of IL	

From article PMC7673712 (Science Advances, 2020)
